Experiments:
NCI-H23 = assay: Cytotoxicity against human NCI-H23 cells assessed as cell growth at 10 uM after 48 hrs by SRB assay relative to control; format: functional; details: NCI-H23, 48 h, read-out: Activity
Outline: (§1)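 First-stage NCI DTP one-dose screen against the 60 human tumour cell line panel. Compounds were tested at a single 10 μM level, and results are given as growth percentage.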

[1] = Cytotoxicity against human Hs578T cells assessed as cell growth at 10 uM after 48 hrs by SRB assay relative to control; format: functional; details: Hs-578T, read-out: Activity
Outline: (§2)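 First-stage NCI-60 screen by the NCI Developmental Therapeutics Program. Each compound was tested once at a single concentration of 10 μM against the 60-cell-line panel. Growth percentage was reported for each cell line.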

IGROV-1 = assay: Cytotoxicity against human IGROV1 cells assessed as cell growth at 10 uM after 48 hrs by SRB assay relative to control; format: functional; details: IGROV-1, 48 h, read-out: Activity; outline: as §2
UACC-257 = assay: Cytotoxicity against human UACC257 cells assessed as cell growth at 10 uM after 48 hrs by SRB assay relative to control; format: functional; details: UACC-257, 48 h, read-out: Activity
Outline: (§3)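 NCI-60 one-dose screen run by NCI DTP: each cell line exposed to a single 10 µM dose, and percentage growth recorded against untreated growth.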

NCI-H460 = assay: Cytotoxicity against human NCI-H460 cells assessed as cell growth at 10 uM after 48 hrs by SRB assay relative to control; format: functional; details: NCI-H460, 48 h, read-out: Activity; outline: as §1
TK-10 = assay: Cytotoxicity against human TK10 cells assessed as cell growth at 10 uM after 48 hrs by SRB assay relative to control; format: functional; details: TK-10, 48 h, read-out: Activity; outline: as §3
HCT-116 = assay: Cytotoxicity against human HCT116 cells assessed as cell growth at 10 uM after 48 hrs by SRB assay relative to control; format: functional; details: HCT-116, 48 h, read-out: Activity; outline: as §2
OVCAR-4 = assay: Cytotoxicity against human OVCAR4 cells assessed as cell growth at 10 uM after 48 hrs by SRB assay relative to control; format: functional; details: OVCAR-4, 48 h, read-out: Activity; outline: as §1
[2] = Cytotoxicity against human EKVX cells assessed as cell growth at 10 uM after 48 hrs by SRB assay relative to control; format: functional; details: read-out: Activity; outline: as §2
NCI-H322M = assay: Cytotoxicity against human NCI-H322M cells assessed as cell growth at 10 uM after 48 hrs by SRB assay relative to control; format: functional; details: read-out: Activity; outline: as §1
Malme-3M = assay: Cytotoxicity against human MALME-3M cells assessed as cell growth at 10 uM after 48 hrs by SRB assay relative to control; format: functional; details: read-out: Activity; outline: as §2
MOLT-4 = assay: Cytotoxicity against human MOLT4 cells assessed as cell growth at 10 uM after 48 hrs by SRB assay relative to control; format: functional; details: MOLT-4, 48 h, read-out: Activity; outline: as §1
SR = assay: Cytotoxicity against human SR cells assessed as cell growth at 10 uM after 48 hrs by SRB assay relative to control; format: functional; details: read-out: Activity; outline: as §3
HCC 2998 = assay: Cytotoxicity against human HCC2998 cells assessed as cell growth at 10 uM after 48 hrs by SRB assay relative to control; format: functional; details: HCC 2998, 48 h, read-out: Activity; outline: as §2
CAKI-1 = assay: Cytotoxicity against human Caki1 cells assessed as cell growth at 10 uM after 48 hrs by SRB assay relative to control; format: functional; details: CAKI-1, 48 h, read-out: Activity; outline: as §2
UACC-62 = assay: Cytotoxicity against human UACC62 cells assessed as cell growth at 10 uM after 48 hrs by SRB assay relative to control; format: functional; details: UACC-62, 48 h, read-out: Activity; outline: as §3
CCRF-CEM = assay: Cytotoxicity against human CCRF-CEM cells assessed as cell growth at 10 uM after 48 hrs by SRB assay relative to control; format: functional; details: read-out: Activity; outline: as §2
BT-549 = assay: Cytotoxicity against human BT549 cells assessed as cell growth at 10 uM after 48 hrs by SRB assay relative to control; format: functional; details: BT-549, 48 h, read-out: Activity; outline: as §2
LOX IMVI = assay: Cytotoxicity against human LOXIMVI cells assessed as cell growth at 10 uM after 48 hrs by SRB assay relative to control; format: functional; details: read-out: Activity; outline: as §2
COLO 205 = assay: Cytotoxicity against human COLO205 cells assessed as cell growth at 10 uM after 48 hrs by SRB assay relative to control; format: functional; details: COLO 205, 48 h, read-out: Activity; outline: as §2
T47D = assay: Cytotoxicity against human T47D cells assessed as cell growth at 10 uM after 48 hrs by SRB assay relative to control; format: functional; details: read-out: Activity; outline: as §3
MDA-MB-468 = assay: Cytotoxicity against human MDA-MB-468 cells assessed as cell growth at 10 uM after 48 hrs by SRB assay relative to control; format: functional; details: MDA-MB-468, 48 h, read-out: Activity; outline: as §1
PC-3 = assay: Cytotoxicity against human PC3 cells after 48 hrs by SRB assay; format: functional, cell-based; details: PC-3, 48 h
Outline: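 Second-stage NCI-60 panel run by the NCI Developmental Therapeutics Program, covering nine tumour subpanels. Five concentrations were tested: 0.01, 0.1, 1, 10 and 100 μM. Percentage growth at each level was plotted against log10 drug concentration. GI50, TGI and LC50 were read from these dose-response curves. Subpanel MID values were divided into the full-panel MID to give selectivity ratios.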

UO-31 = assay: Cytotoxicity against human UO31 cells assessed as cell growth at 10 uM after 48 hrs by SRB assay relative to control; format: functional; details: UO-31, 48 h, read-out: Activity; outline: as §3
SK-MEL-5 = assay: Cytotoxicity against human SK-MEL-5 cells assessed as cell growth at 10 uM after 48 hrs by SRB assay relative to control; format: functional; details: SK-MEL-5, 48 h, read-out: Activity; outline: as §1
NCI-H522 = assay: Cytotoxicity against human NCI-H522 cells assessed as cell growth at 10 uM after 48 hrs by SRB assay relative to control; format: functional; details: NCI-H522, 48 h, read-out: Activity; outline: as §1
MCF7 = assay: Cytotoxicity against human MCF7 cells assessed as cell growth at 10 uM after 48 hrs by SRB assay relative to control; format: functional; details: MCF7, 48 h, read-out: Activity; outline: as §2
DU-145 = assay: Cytotoxicity against human DU145 cells assessed as cell growth at 10 uM after 48 hrs by SRB assay relative to control; format: functional; details: DU-145, 48 h, read-out: Activity; outline: as §2
SNB-75 = assay: Cytotoxicity against human SNB75 cells assessed as cell growth at 10 uM after 48 hrs by SRB assay relative to control; format: functional; details: SNB-75, 48 h, read-out: Activity; outline: as §3
SF-539 = assay: Cytotoxicity against human SF539 cells assessed as cell growth at 10 uM after 48 hrs by SRB assay relative to control; format: functional; details: SF-539, 48 h, read-out: Activity; outline: as §1
HOP-92 = assay: Cytotoxicity against human HOP92 cells assessed as cell growth at 10 uM after 48 hrs by SRB assay relative to control; format: functional; details: HOP-92, 48 h, read-out: Activity; outline: as §2

Structure (SMILES)	growth at 10 µM (NCI-H23) [%]	growth at 10 µM [1] [%]	growth at 10 µM (IGROV-1) [%]	growth at 10 µM (UACC-257) [%]	growth at 10 µM (NCI-H460) [%]	growth at 10 µM (TK-10) [%]	growth at 10 µM (HCT-116) [%]	growth at 10 µM (OVCAR-4) [%]	growth at 10 µM [2] [%]	growth at 10 µM (NCI-H322M) [%]	growth at 10 µM (Malme-3M) [%]	growth at 10 µM (MOLT-4) [%]	growth at 10 µM (SR) [%]	growth at 10 µM (HCC 2998) [%]	growth at 10 µM (CAKI-1) [%]	growth at 10 µM (UACC-62) [%]	growth at 10 µM (CCRF-CEM) [%]	growth at 10 µM (BT-549) [%]	growth at 10 µM (LOX IMVI) [%]	growth at 10 µM (COLO 205) [%]	other results
Cc1cccc(C)c1Sc1cc2c(c3nsnc13)C(=O)c1ccccc1C2=O	67.4	82.4	66.4	86.6	87.4	119	65	4	82.4	83.8	73.7	32.6	35.5	101	61	91.7	34.8	105	44.6	98.8	growth at 10 µM (T47D): 66.8%; growth at 10 µM (MDA-MB-468): 45.9%; IC50 (PC-3): 6.74 µM; growth at 10 µM (UO-31): 66.7%; growth at 10 µM (SK-MEL-5): 70.2%; growth at 10 µM (NCI-H522): 61.4%; growth at 10 µM (MCF7): 68.6%; growth at 10 µM (DU-145): 106%; growth at 10 µM (SNB-75): 69.4%; growth at 10 µM (SF-539): 84.5%
O=C1c2ccccc2C(=O)c2c1cc(Sc1ccc(Cl)cc1)c1nsnc21	100	103	84.9	95.5	103	140	98.2	76.8	94.8	99.5	105	59.2	111	107	87	90.7	79.3	98.9	83.2	121	growth at 10 µM (HOP-92): 94.8%; growth at 10 µM (T47D): 85%; growth at 10 µM (MDA-MB-468): 46.1%; IC50 (PC-3): > 15 µM; growth at 10 µM (UO-31): 79.5%; growth at 10 µM (NCI-H522): 93.4%; growth at 10 µM (MCF7): 86.1%; growth at 10 µM (DU-145): 117%; growth at 10 µM (SNB-75): 91.7%; growth at 10 µM (SF-539): 107%
O=C1c2ccccc2C(=O)c2c1cc(SCc1ccccc1)c1nsnc21	55.3	60	43.9	58.9	92	130	53.1	-68.2	95	98.4	80.8	-21	1.25	115	73.8	43.1	0.65	96.2	7.49	103	growth at 10 µM (HOP-92): -14.4%; growth at 10 µM (T47D): -46.1%; growth at 10 µM (MDA-MB-468): -85.3%; IC50 (PC-3): > 15 µM; growth at 10 µM (UO-31): 73.8%; growth at 10 µM (SK-MEL-5): 22.5%; growth at 10 µM (NCI-H522): 78.9%; growth at 10 µM (MCF7): 56.4%; growth at 10 µM (DU-145): 82.2%; growth at 10 µM (SNB-75): 39.6%; growth at 10 µM (SF-539): 68.3%
O=C1c2ccccc2C(=O)c2c1cc(Sc1ccccc1)c1nsnc21	79.2	95.9	84.4	92.8	101	143	90.1	57.8	97.8	101	106	31.1	86.4	111	89	86.3	15.7	105	42	118	growth at 10 µM (HOP-92): 118%; growth at 10 µM (T47D): 93.2%; growth at 10 µM (MDA-MB-468): 87.3%; IC50 (PC-3): > 15 µM; growth at 10 µM (UO-31): 80.1%; growth at 10 µM (SK-MEL-5): 85.7%; growth at 10 µM (NCI-H522): 94.9%; growth at 10 µM (MCF7): 94.9%; growth at 10 µM (DU-145): 103%; growth at 10 µM (SNB-75): 96.1%; growth at 10 µM (SF-539): 107%
